Source: ChEMBL document CHEMBL3526077, “Prediction of human metabolism of FK3453 by aldehyde oxidase using chimeric mice transplanted with human or rat hepatocytes” (Drug Metab Dispos, 2012)

Experiments:
[1] = Half life in chimeric mouse transplanted with human hepatocytes at 3 mg/kg, iv; type: ADME, organism-based, Hepatocyte; set-up: dose 3 mg/kg, route intravenous
Summary of the method: (§1)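 Single 3 mg/kg intravenous dose in 10% DMSO, 10% PEG400 with equimolar HCl in saline to h-PXB or r-PXB mice (n=3~4). Orbital-vein plasma collected over 0–6 hr and measured by LC/MS/MS. Non-compartmental analysis; AUC by trapezoidal rule extrapolated to infinity; CLt = Dose/AUCiv.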

[2] = Drug excretion in feces of chimeric mouse transplanted with human hepatocytes at 3 mg/kg, iv as single dose; type: ADME, organism-based, Hepatocyte; set-up: dose 3 mg/kg, route intravenous; details: read-out: Drug excretion
Summary of the method: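 After a 3 mg/kg i.v. dose, pooled urine and feces were collected from metabolic cages over 0–24 hr (n=3). Samples were homogenized in 10 volumes of water, mixed with acetonitrile and analysed by UPLC (UV 254 nm) and LC/MS/MS. Excretion expressed as % of dose.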

[3] = Cmax in chimeric mouse transplanted with rat hepatocytes at 3 mg/kg, po; type: ADME, organism-based, Hepatocyte; set-up: dose 3 mg/kg, route oral
Summary of the method: (§2)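 Single 3 mg/kg oral dose of compound in 50% PEG400 with equimolar HCl in saline to h-PXB or r-PXB mice (n=3~4). Orbital-vein blood (heparinized) taken over 0–6 hr; plasma stored at -30°C and assayed by LC/MS/MS. Non-compartmental analysis: Cmax from observed values, AUC by trapezoidal rule extrapolated to infinity, CLoral = Dose/AUCpo.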

[4] = Oral bioavailability in rat at 3.2 mg/kg; type: ADME, organism-based; details: in vivo
Mus musculus [5] = test: Drug metabolism in plasma of chimeric mouse transplanted with human hepatocytes at 3 mg/kg, iv as single dose; type: ADME, organism-based, Hepatocyte; set-up: dose 3 mg/kg, route intravenous
Summary of the method: (§3)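 Pooled plasma from h-PXB or r-PXB mice after a 3 mg/kg i.v. dose was mixed with an equal volume of acetonitrile and centrifuged. Metabolites were profiled by C18 UPLC with ammonium formate/acetonitrile gradient, UV 254 nm, and Orbitrap MS/MS. Scored as detected or not detected.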

[6] = Clearance in human at 10 mg, po; type: ADME, organism-based; details: in vivo
[7] = Total clearance in chimeric mouse transplanted with rat hepatocytes at 3 mg/kg, iv; type: ADME, organism-based, Hepatocyte; set-up: dose 3 mg/kg, route intravenous; details: read-out: CLH; summary of the method: as §1
aldehyde oxidase = molecular target: T1, aldehyde oxidase (Homo sapiens, UniProt Q06278); test: Activity of aldehyde oxidase in hepatocytes isolated from chimeric mouse transplanted with human hepatocytes assessed as enzyme-mediated drug metabolism measured as compound remaining at 10 uM after 2 hrs by LC/MS/MS analysis; type: ADME, cell-based, Hepatocyte; details: read-out: Stability
T1 sequence (Q06278 whole entry): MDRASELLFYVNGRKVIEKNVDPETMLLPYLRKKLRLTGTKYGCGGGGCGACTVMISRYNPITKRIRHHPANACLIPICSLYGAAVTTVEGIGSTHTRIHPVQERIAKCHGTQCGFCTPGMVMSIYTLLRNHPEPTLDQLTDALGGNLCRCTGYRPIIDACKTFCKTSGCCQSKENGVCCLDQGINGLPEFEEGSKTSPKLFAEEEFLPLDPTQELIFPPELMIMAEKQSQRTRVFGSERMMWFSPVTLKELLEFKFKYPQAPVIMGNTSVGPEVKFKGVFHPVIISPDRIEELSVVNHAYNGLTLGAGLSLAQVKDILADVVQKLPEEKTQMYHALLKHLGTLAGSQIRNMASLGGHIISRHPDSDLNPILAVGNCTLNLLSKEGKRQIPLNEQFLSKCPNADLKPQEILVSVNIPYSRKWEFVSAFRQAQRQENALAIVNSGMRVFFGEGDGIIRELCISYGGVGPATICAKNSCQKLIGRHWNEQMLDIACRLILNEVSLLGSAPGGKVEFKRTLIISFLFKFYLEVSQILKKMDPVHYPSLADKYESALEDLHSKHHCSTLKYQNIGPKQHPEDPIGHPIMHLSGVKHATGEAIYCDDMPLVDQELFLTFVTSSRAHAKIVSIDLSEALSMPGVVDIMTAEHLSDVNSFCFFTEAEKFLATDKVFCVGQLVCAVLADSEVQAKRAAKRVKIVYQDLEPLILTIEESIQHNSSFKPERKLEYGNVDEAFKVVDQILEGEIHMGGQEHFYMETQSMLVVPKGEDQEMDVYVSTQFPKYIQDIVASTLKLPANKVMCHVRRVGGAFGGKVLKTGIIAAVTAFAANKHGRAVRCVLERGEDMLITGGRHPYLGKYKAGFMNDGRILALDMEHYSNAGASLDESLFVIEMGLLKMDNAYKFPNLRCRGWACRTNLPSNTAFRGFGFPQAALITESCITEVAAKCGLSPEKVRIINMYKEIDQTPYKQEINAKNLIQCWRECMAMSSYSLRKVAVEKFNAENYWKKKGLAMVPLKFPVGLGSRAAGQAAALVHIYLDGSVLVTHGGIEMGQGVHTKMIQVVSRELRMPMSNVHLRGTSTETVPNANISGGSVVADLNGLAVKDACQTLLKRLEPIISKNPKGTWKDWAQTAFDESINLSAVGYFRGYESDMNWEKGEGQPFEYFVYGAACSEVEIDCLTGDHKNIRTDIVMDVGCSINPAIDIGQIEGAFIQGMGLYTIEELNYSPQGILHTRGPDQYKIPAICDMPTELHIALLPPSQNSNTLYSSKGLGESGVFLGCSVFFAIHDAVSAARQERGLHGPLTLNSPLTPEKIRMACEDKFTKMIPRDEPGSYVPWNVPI
Summary of the method: (§4)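 Fresh hepatocytes from h-PXB mice (mouse cells removed with 66Z rat IgG and anti-rat IgG magnetic beads) or r-PXB mice, 1×10^6 cells/mL in serum-free Krebs-Henseleit buffer. Incubated with 10 μM compound (0.5% acetonitrile) at 37°C under 5% CO₂/95% O₂ with shaking, sampled 0–2 hr. Quenched with acetonitrile, analysed by LC/MS/MS, n=3. CLint derived from first-order depletion rate constant.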

[8] = Half life in rat at 3 mg/kg, iv; type: ADME, organism-based; set-up: dose 3 mg/kg, route intravenous; details: in vivo
[9] = Intrinsic clearance in hepatocytes isolated from chimeric mouse transplanted with human hepatocytes assessed as per million cells at 10 uM after 2 hrs by LC/MS/MS analysis; type: ADME, cell-based, Hepatocyte; details: read-out: CLH; summary of the method: as §4
Mus musculus [10] = test: Drug metabolism in plasma of chimeric mouse transplanted with rat hepatocytes at 3 mg/kg, iv as single dose; type: ADME, organism-based, Hepatocyte; set-up: dose 3 mg/kg, route intravenous; summary of the method: as §3
[11] = Cmax in chimeric mouse transplanted with human hepatocytes at 3 mg/kg, po; type: ADME, organism-based, Hepatocyte; set-up: dose 3 mg/kg, route oral; summary of the method: as §2
[12] = Clearance in rat at 3.2 mg/kg, po; type: ADME, organism-based; set-up: dose 3.2 mg/kg, route oral; details: in vivo
[13] = AUC in rat at 3.2 mg/kg, po; type: ADME, organism-based; set-up: dose 3.2 mg/kg, route oral; details: plasma
[14] = Plasma protein binding in rat by equilibrium dialysis method; type: ADME, cell-free; details: read-out: PPB (converted)
[15] = Oral bioavailability in chimeric mouse transplanted with human hepatocytes at 3 mg/kg; type: ADME, organism-based, Hepatocyte
[16] = AUC in chimeric mouse transplanted with rat hepatocytes at 3 mg/kg, po; type: ADME, organism-based, Hepatocyte; set-up: dose 3 mg/kg, route oral; summary of the method: as §2
[17] = AUC in human at 10 mg, po; type: ADME, organism-based; details: plasma

Compound: CC(C)n1nc(-c2cnc(N)nc2-c2ccccc2)ccc1=O
- half-life [1]: 42 min
- dose excreted [2]: 0.1%
- Cmax [3]: 856 ng/mL
- bioavailability [4]: 34.6%
- Drug metabolism (Mus musculus [5]): metabolite_detected
- CL/F [6]: 1090 mL/min/kg
- clearance [7]: 34 mL/min/kg
- remaining at 2 h, 10 µM (aldehyde oxidase): 27.5%
- half-life [8]: 24 min
- hepatocyte CLint at 10 µM [9]: 10 µL/min/1e6 cells
- Drug metabolism (Mus musculus [10]): metabolite_detected
- Cmax [11]: 253 ng/mL
- CL/F [12]: 29.8 mL/min/kg
- AUC [13]: 1790 ng·h/mL
- fraction unbound [14]: 0.246
- bioavailability [15]: 29.4%
- AUC [16]: 811 ng·h/mL
- AUC [17]: 2.19 ng·h/mL
